Results: ChEMBL document CHEMBL3091455, “Dimethylaminopyridine derivatives of lupane triterpenoids cause mitochondrial disruption and induce the permeability transition” (Bioorg Med Chem, 2013)
Calls of active or inactive are those of the source. The rule behind the calls is not given here.

Experiments:
[1] = organism: Rattus norvegicus; experiment: Effect on calcium-induced mitochondrial swelling in Wistar-Han rat liver mitochondria assessed as mitochondrial transmembrane electric potential after 2 mins; type: functional
Procedure, shortened: (§1)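 TPP⁺ electrode, 30 °C, 1 mg rat liver mitochondria in 1 ml 200 mM sucrose, 10 mM Tris-MOPS pH 7.2, 10 µM EGTA, 1 mM KH₂PO₄, 3 µM rotenone, 3 µM TPP⁺. Compound incubated with mitochondria 2 min (legend), then 5 mM succinate. Calcium 30–60 nmol pulses, depending on preparation. Controls: 1 µM cyclosporin A pre-incubated; FCCP.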

[2] = organism: Rattus norvegicus; experiment: Effect on electron transport protein complex 1 in Wistar-Han rat liver mitochondria using glutamate/malate as substrate assessed as ADP-induced depolarization at 6 ug/mg relative to control
[3] = system: BJ; experiment: Induction of mitochondrial depolarization in human BJ cells at 1 ug/ml after 48 hrs by MitoTracker Red staining; type: cell-based
Procedure, shortened: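 BJ normal human fibroblasts grown as monolayers in DMEM with 10% FBS, 37 °C, 5% CO2. Seeded on glass coverslips, attached 24 h, then exposed to compound (1 µg/ml) for 48 h. MitoTracker Red CMXRos (7.3 nM) added 30 min before end at 37 °C in dark. Methanol-fixed at -20 °C overnight, imaged by epifluorescence (63× objective). Three independent experiments.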

[4] = organism: Rattus norvegicus; experiment: Effect on electron transport protein complex 2 in Wistar-Han rat liver mitochondria using succinate as substrate assessed as ADP-induced depolarization at 3 ug/mg relative to control
[5] = organism: Rattus norvegicus; experiment: Effect on electron transport protein complex 1 in Wistar-Han rat liver mitochondria using glutamate/malate as substrate assessed as mitochondrial transmembrane electric potential at 3 ug/mg relative to control
[6] = organism: Rattus norvegicus; experiment: Inhibition of electron transport protein complex 1/2 in Wistar-Han rat liver mitochondria using glutamate/malate and succinate as substrate assessed as increase of passive flux of protons through mitochondrial inner membrane at 3 to 6 ug/mg
[7] = organism: Rattus norvegicus; experiment: Effect on electron transport protein complex 1 in Wistar-Han rat liver mitochondria using glutamate/malate as substrate assessed as mitochondrial transmembrane electric potential at 6 ug/mg relative to control
[8] = organism: Rattus norvegicus; experiment: Effect on electron transport protein complex 1 in Wistar-Han rat liver mitochondria using glutamate/malate as substrate assessed as phosphorylative lag phase at 6 ug/mg relative to control
Procedure, shortened: (§2)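 Membrane potential recorded by TPP⁺ electrode, 1 mg rat liver mitochondria, 30 °C, pH 7.2 sucrose/KCl medium with 3 μM TPP⁺. Compound (3 or 6 µg/mg protein) given 1 min before glutamate/malate (5/2.5 mM) or succinate (5 mM) + 3 µM rotenone. Lag phase follows the ADP pulse (125 nmol/mg protein).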

[9] = organism: Rattus norvegicus; experiment: Effect on electron transport protein complex 2 in Wistar-Han rat liver mitochondria using succinate as substrate assessed as mitochondrial transmembrane electric potential at 6 ug/mg relative to control
[10] = organism: Rattus norvegicus; experiment: Effect on electron transport protein complex 1 in Wistar-Han rat liver mitochondria using glutamate/malate as substrate assessed as ADP-induced depolarization at 3 ug/mg relative to control
[11] = organism: Rattus norvegicus; experiment: Effect on electron transport protein complex 2 in Wistar-Han rat liver mitochondria using succinate as substrate assessed as ADP-induced depolarization at 6 ug/mg relative to control
[12] = organism: Rattus norvegicus; experiment: Effect on electron transport protein complex 1 in Wistar-Han rat liver mitochondria using glutamate/malate as substrate assessed as phosphorylative lag phase at 3 ug/mg relative to control; procedure, shortened: as §2
[13] = system: MCF7; experiment: Induction of mitochondrial depolarization in human estrogen-sensitive MCF7 cells at 1 ug/ml after 48 hrs by MitoTracker Red staining; type: functional, cell-based
Procedure, shortened: (§3)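 Cells grown in DMEM with 10% FBS at 37 °C, 5% CO₂, seeded on coverslips, attached 24 h. Then 1 µg/ml compound for 48 h. MitoTracker Red CMXRos 7.3 nM added for the final 30 min. Cells fixed in cold methanol at −20 °C overnight and imaged by epifluorescence with a 63× objective. Three independent experiments.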

[14] = organism: Rattus norvegicus; experiment: Inhibition of electron transport protein complex 1/2 in Wistar-Han rat liver mitochondria using glutamate/malate and succinate as substrate assessed as decrease of FCCP-induced respiration at 3 to 6 ug/mg
Procedure, shortened: (§4)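 Compound (3 or 6 µg/mg protein) preincubated 1 min, then 10 mM glutamate/5 mM malate or 5 mM succinate + 3 µM rotenone. ADP 187.5 nmol/mg protein; oligomycin 1 µg; FCCP 1 µM. RCR = state 3/state 4; ADP/O per Chance and Williams. Expressed as % control, means ± SEM, three preparations.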

[15] = organism: Rattus norvegicus; experiment: Effect on electron transport protein complex 2 in Wistar-Han rat liver mitochondria using succinate as substrate assessed as phosphorylative lag phase at 3 ug/mg relative to control; procedure, shortened: as §2
[16] = organism: Rattus norvegicus; experiment: Increase of calcium-induced mitochondrial permeability transition in Wistar-Han rat liver mitochondria assessed as mitochondrial transmembrane electric potential after 2 mins; type: functional; procedure, shortened: as §1
[17] = organism: Rattus norvegicus; experiment: Effect on electron transport protein complex 2 in Wistar-Han rat liver mitochondria using succinate as substrate assessed as phosphorylative lag phase at 6 ug/mg relative to control; procedure, shortened: as §2
[18] = organism: Rattus norvegicus; experiment: Effect on electron transport protein complex 2 in Wistar-Han rat liver mitochondria using succinate as substrate assessed as mitochondrial transmembrane electric potential at 3 ug/mg relative to control
[19] = system: Hs-578T; experiment: Induction of mitochondrial depolarization in human estrogen-insensitive Hs578T cells at 1 ug/ml after 48 hrs by MitoTracker Red staining; type: functional, cell-based; procedure, shortened: as §3
[20] = organism: Rattus norvegicus; experiment: Inhibition of electron transport protein complex 1/2 in Wistar-Han rat liver mitochondria using glutamate/malate and succinate as substrate assessed as decrease of ADP/O ratio at 3 to 6 ug/mg; procedure, shortened: as §4
[21] = organism: Rattus norvegicus; experiment: Inhibition of electron transport protein complex 1/2 in Wistar-Han rat liver mitochondria using glutamate/malate and succinate as substrate assessed as increase of state 3 and 4 mitochondrial oxygen consumption at 3 to 6 ug/mg; procedure, shortened: as §4
[22] = organism: Rattus norvegicus; experiment: Inhibition of electron transport protein complex 1/2 in Wistar-Han rat liver mitochondria using glutamate/malate and succinate as substrate assessed as decrease of respiratory control ratio at 6 ug/mg; procedure, shortened: as §4

Structure (SMILES) | Activity [1] | Activity [2] [%] | Activity [3] | Activity [4] [%] | Activity [5] [mV] | Activity [7] [mV] | Activity [8] [%] | Activity [9] [mV] | Activity [10] [%] | Activity [11] [%] | Activity [12] [%] | Activity [13] | Activity [15] [%] | Activity [16] | Activity [17] [%] | Activity [18] [mV] | Activity [19] | inhibition [21] | inhibition [22] | also measured
C=C(C)[C@@H]1CC[C@]2(COC(=O)C[n+]3ccc(N(C)C)cc3)CC[C@]3(C)[C@H](CC[C@@H]4[C@@]5(C)CC[C@H](OC(=O)C[n+]6ccc(N(C)C)cc6)C(C)(C)[C@@H]5CC[C@]43C)[C@@H]12.[Br-].[Br-] | inactive | 20.3 | Toxic | 30.6 | 225 | 225 | 46 | 229 | 23.4 | 27.7 | 36.8 | Active | 38.3 | Active | 40 | 232 | Active |  |  | inhibition [6]: Active; inhibition [14]: Active
C=C(C)[C@@H]1CC[C@]2(COC(=O)C[n+]3ccc(N(C)C)cc3)CC[C@]3(C)[C@H](CC[C@@H]4[C@@]5(C)CC[C@H](O)C(C)(C)[C@@H]5CC[C@]43C)[C@@H]12 | inactive | 22.6 |  | 28.5 | 225 | 225 | 31 | 224 | 22.5 | 27.8 | 28.8 |  | 39 | Active | 42 | 226 |  | Active |  | inhibition [20]: Active
C=C(C[n+]1ccc(N(C)C)cc1)[C@@H]1CC[C@]2(COC(=O)C[n+]3ccc(N(C)C)cc3)CC[C@]3(C)[C@H](CC[C@@H]4[C@@]5(C)CC[C@H](OC(=O)C[n+]6ccc(N(C)C)cc6)C(C)(C)[C@@H]5CC[C@]43C)[C@@H]12.[Br-].[Br-].[Br-] | inactive | 14.6 | Toxic | 30.3 | 225 | 226 | 46.5 | 228 | 18.5 | 27.8 | 42.8 | Active | 36 | Active | 45.5 | 232 | Active | inactive | Active | 
C=C(C[n+]1ccc(N(C)C)cc1)[C@@H]1CC[C@]2(C(=O)O)CC[C@]3(C)[C@H](CC[C@@H]4[C@@]5(C)CC[C@H](O)C(C)(C)[C@@H]5CC[C@]43C)[C@@H]12.[Br-] |  | 13.5 | Non-toxic | 22.4 | 229 | 229 | 63.3 | 228 | 19.5 | 13.8 | 51 | inactive | 40.3 |  | 57 | 228 | inactive | inactive | Active | 
C=C(C)[C@@H]1CC[C@]2(CO)CC[C@]3(C)[C@H](CC[C@@H]4[C@@]5(C)CC[C@H](OC(=O)C[n+]6ccc(N(C)C)cc6)C(C)(C)[C@@H]5CC[C@]43C)[C@@H]12.[Cl-] | inactive | 23.5 | Toxic | 36.2 | 222 | 222 | 45 | 228 | 26.5 | 29.9 | 27.8 | Active | 38 | Active | 53 | 232 | Active | inactive |  | 
